The source made the active and inactive calls. The calls are words filed in the database; no cut-off is given here.
How the values were obtained:
[1] = Inhibition of P-gp in human MCF7/DX1 cells assessed as increase in calcein-AM accumulation incubated for 10 mins by flow cytometry; assay type: cell-based; settings: MCF7/DX1, 10 min
Method in brief: (§1)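 MCF-7/DX1 cells (125,000, in suspension) were incubated at 37 °C for 10 min in BME containing 0.5 μM calcein-AM (final) plus increasing compound concentrations, with DMSO held at 5%. GF120918 1 μM served as positive control. IC50 was taken from mean fluorescence; triplicate.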

[2] = Cytotoxicity in human MCF7/DX1 cells assessed as cell viability at 2 uM incubated for 24 hrs by MTT assay; assay type: cell-based; settings: read-out: Activity
Method in brief: (§2)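 MTT viability assay on MCF-7/FLV1000 (ABCG2-overexpressing, grown with 1000 nM flavopiridol) and MCF-7/DX1 (P-gp-overexpressing, grown with 1 μM doxorubicin) cells. Cells were exposed for 24 h to increasing dimer concentrations. Viability is the absorbance of treated cells relative to untreated cells.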

[3] = Cytotoxicity in human MCF-7 FLV1000 cells assessed as cell viability at […] uM incubated for 24 hrs by MTT assay; assay type: cell-based; settings: read-out: Activity
[4] = Cytotoxicity in human MCF-7 FLV1000 cells assessed as cell viability at 40 uM incubated for 24 hrs by MTT assay; assay type: cell-based; settings: read-out: Activity; method in brief: as §2
[5] = biological target: T1, Broad substrate specificity ATP-binding cassette transporter ABCG2 (Homo sapiens, UniProt Q9UNQ0); assay: Inhibition of ABCG2 in human MCF7/FLV1000 cells assessed as increase in mitoxantrone accumulation incubated for 30 mins by flow cytometry
T1 sequence (Q9UNQ0 whole entry): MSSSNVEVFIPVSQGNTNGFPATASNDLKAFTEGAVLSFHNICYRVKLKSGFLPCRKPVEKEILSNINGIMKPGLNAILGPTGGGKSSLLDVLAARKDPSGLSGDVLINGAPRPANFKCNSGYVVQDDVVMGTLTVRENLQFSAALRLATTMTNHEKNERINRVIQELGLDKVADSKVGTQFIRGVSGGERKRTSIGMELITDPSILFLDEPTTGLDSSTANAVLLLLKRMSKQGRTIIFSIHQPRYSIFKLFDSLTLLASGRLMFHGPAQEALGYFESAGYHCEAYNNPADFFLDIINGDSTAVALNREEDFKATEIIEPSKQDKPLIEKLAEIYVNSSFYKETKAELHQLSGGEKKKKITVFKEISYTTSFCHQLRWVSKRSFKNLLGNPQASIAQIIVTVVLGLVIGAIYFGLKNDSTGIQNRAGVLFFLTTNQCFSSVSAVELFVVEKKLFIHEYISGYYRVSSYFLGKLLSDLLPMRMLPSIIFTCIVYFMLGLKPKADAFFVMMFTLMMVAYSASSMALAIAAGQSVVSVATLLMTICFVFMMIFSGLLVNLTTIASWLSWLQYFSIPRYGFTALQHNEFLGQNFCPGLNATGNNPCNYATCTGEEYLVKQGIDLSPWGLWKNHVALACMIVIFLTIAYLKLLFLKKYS

[6] = biological target: T1, Broad substrate specificity ATP-binding cassette transporter ABCG2; assay: Inhibition of ABCG2 in human MCF7/FLV1000 cells assessed as increase in mitoxantrone accumulation at 400 uM incubated for 30 mins by flow cytometry; settings: 0.5 h
Homo sapiens [7] = species: Homo sapiens; assay: Inhibition of P-gp in human MCF7/DX1 cells assessed as increase in calcein-AM accumulation at 500 uM incubated for 10 mins by flow cytometry; assay type: cell-based; method in brief: as §1
[8] = biological target: ATP-dependent translocase ABCB1 (Homo sapiens, UniProt P08183); assay: Inhibition of human MDR1 expressed in Sf9 cell membranes assessed as reduction in [125I]-IAAP binding incubated for 20 mins under UV light irradiation and measured after 30 mins by densitometry based photo-affinity labeling assay
ATP-dependent translocase ABCB1, sequence (P08183 whole entry): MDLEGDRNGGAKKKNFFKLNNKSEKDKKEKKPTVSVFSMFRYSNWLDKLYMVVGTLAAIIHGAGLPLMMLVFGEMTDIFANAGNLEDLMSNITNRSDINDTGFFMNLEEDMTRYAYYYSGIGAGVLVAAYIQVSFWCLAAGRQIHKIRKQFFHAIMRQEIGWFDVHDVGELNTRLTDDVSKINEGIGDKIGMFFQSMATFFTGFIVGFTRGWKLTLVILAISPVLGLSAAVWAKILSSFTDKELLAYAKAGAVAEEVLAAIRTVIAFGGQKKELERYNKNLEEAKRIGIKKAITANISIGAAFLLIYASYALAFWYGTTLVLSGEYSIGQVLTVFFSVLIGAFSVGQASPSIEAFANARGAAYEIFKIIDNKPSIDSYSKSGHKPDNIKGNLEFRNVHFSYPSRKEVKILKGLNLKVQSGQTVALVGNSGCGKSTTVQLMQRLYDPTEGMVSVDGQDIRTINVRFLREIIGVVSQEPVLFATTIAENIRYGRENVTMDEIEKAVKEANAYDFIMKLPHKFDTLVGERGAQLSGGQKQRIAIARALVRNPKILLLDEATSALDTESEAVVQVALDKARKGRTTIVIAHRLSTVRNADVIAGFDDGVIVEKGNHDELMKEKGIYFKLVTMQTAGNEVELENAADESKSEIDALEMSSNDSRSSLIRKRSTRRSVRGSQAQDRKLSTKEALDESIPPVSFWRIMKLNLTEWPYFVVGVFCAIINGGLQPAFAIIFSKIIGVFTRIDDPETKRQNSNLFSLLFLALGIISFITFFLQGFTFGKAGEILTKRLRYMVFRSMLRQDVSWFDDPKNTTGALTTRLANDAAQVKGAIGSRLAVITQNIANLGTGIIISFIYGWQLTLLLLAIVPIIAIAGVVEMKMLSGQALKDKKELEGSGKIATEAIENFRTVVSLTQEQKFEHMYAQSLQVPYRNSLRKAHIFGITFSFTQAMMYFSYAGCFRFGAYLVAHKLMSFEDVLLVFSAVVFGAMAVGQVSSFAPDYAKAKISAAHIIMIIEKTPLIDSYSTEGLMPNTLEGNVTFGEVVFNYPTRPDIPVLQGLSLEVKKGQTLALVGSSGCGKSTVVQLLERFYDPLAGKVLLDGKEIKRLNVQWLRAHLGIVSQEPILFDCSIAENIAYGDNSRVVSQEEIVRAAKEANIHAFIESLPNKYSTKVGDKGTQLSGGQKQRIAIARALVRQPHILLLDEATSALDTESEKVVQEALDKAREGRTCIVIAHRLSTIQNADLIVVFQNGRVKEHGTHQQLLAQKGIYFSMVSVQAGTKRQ
Method in brief: (§3)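 Crude Sf9 membranes, from baculovirus infection expressing P-gp (25 µg) or ABCG2 (40 µg), were preincubated 10 min at room temperature in the dark. Buffer was 50 mM Tris pH 7.5 with 1% aprotinin, 1 mM DTT and 2 mM AEBSF. Additions were compound (in DMSO) and [125I]-IAAP, ~2200 Ci/mmol. Controls were 2.5% DMSO and GF120918 (10 µM for P-gp, 20 µM for ABCG2). Samples were UV-irradiated at 365 nm for 20 min on ice, then held 30 min in Laemmli buffer. Bands were resolved on 7.5% SDS-PAGE, autoradiographed and quantified as % of DMSO control to give IC50.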

[9] = Cytotoxicity in human MCF7/DX1 cells assessed as cell viability at 2.3 uM incubated for 24 hrs by MTT assay; assay type: cell-based; settings: read-out: Activity; method in brief: as §2
[10] = biological target: T1, Broad substrate specificity ATP-binding cassette transporter ABCG2; assay: Inhibition of human ABCG2 expressed in Sf9 cell membranes assessed as reduction in [125I]-IAAP binding incubated for 20 mins under UV light irradiation and measured after 30 mins by densitometry based photo-affinity labeling assay; method in brief: as §3
[11] = biological target: T1, Broad substrate specificity ATP-binding cassette transporter ABCG2; assay: Inhibition of ABCG2 in human MCF7/FLV1000 cells assessed as increase in mitoxantrone accumulation at 200 uM incubated for 30 mins by flow cytometry; settings: 0.5 h
Homo sapiens [12] = species: Homo sapiens; assay: Inhibition of P-gp in human MCF7/DX1 cells assessed as increase in calcein-AM accumulation at 400 uM incubated for 10 mins by flow cytometry; assay type: cell-based; method in brief: as §1

Cc1cn([C@H]2C[C@H](N=[N+]=[N-])[C@@H](COC(=O)CCCCCCCCCCCCC(=O)OC[C@H]3O[C@@H](n4cc(C)c(=O)[nH]c4=O)C[C@@H]3N=[N+]=[N-])O2)c(=O)[nH]c1=O
IC50 [1]: 2 µM | viability at 24 h, 2 µM [2]: > 95% | viability at 24 h, 13.3 µM [3]: > 95% | viability at 24 h, 40 µM [4]: 60% | IC50 [5]: 13.3 µM

Cc1cn([C@H]2C[C@H](N=[N+]=[N-])[C@@H](CO)O2)c(=O)[nH]c1=O [ZIDOVUDINE]
inhibition (INH) [6]: Not Active | inhibition (Homo sapiens [7]): inactive

Cc1cn([C@H]2C[C@H](N=[N+]=[N-])[C@@H](COC(=O)CCCCCCCCCCC(=O)OC[C@H]3O[C@@H](n4cc(C)c(=O)[nH]c4=O)C[C@@H]3N=[N+]=[N-])O2)c(=O)[nH]c1=O
IC50 [1]: 2.3 µM | IC50 [8]: 9.3 µM | inhibition (INH) ([8]; human, 20 min): Dose-dependent effect | viability at 24 h, 2.3 µM [9]: > 95% | viability at 24 h, 11.5 µM [3]: > 95% | IC50 [5]: 11.5 µM | IC50 [10]: 4.3 µM | inhibition (INH) ([10]; human, 20 min): Dose-dependent effect

Cc1cn([C@H]2C[C@H](N=[N+]=[N-])[C@@H](COC(=O)CCCCCC(=O)OC[C@H]3O[C@@H](n4cc(C)c(=O)[nH]c4=O)C[C@@H]3N=[N+]=[N-])O2)c(=O)[nH]c1=O
IC50 [1]: > 200 µM | inhibition (INH) [11]: Not Active

Cc1cn([C@H]2C[C@H](N=[N+]=[N-])[C@@H](COC(=O)CCC(=O)OC[C@H]3O[C@@H](n4cc(C)c(=O)[nH]c4=O)C[C@@H]3N=[N+]=[N-])O2)c(=O)[nH]c1=O
inhibition (Homo sapiens [12]): inactive | inhibition (INH) [11]: Not Active

Cc1cn([C@H]2C[C@H](N=[N+]=[N-])[C@@H](COC(=O)CCCCCCCCC(=O)OC[C@H]3O[C@@H](n4cc(C)c(=O)[nH]c4=O)C[C@@H]3N=[N+]=[N-])O2)c(=O)[nH]c1=O
IC50 [1]: 11.3 µM | IC50 [5]: 28.2 µM

From ChEMBL document CHEMBL4043109, “Dual inhibitors of the human blood-brain barrier drug efflux transporters P-glycoprotein and ABCG2 based on the antiviral azidothymidine” (Bioorg Med Chem, 2017)
